Assay results published in ChEMBL document CHEMBL4831495, “Discovery of novel BCR-ABL PROTACs based on the cereblon E3 ligase design, synthesis, and biological evaluation” (Eur J Med Chem, 2021).
Activity calls are given as the source filed them. No cut-off for these calls is given here.

How the values were obtained:
[1] = test system: K562; assay: Antiproliferative activity against human K562 cells assessed as cell growth inhibition measured after 48 hrs by CCK8 assay; type: functional, cell-based; conditions: K562, 48 h
Summary of the method: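 Cells were seeded at 3000-20,000 per well and given 3-fold serial dilutions of compound in medium. After 2 days at 37 °C in 5% CO2, CCK-8 reagent was added for 2-4 h and absorbance was read at 450 nm.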

[2] = biological target: T1, Protein cereblon/Tyrosine-protein kinase ABL1/Breakpoint cluster region protein (Homo sapiens, UniProt P00519+P11274+Q96SW2); assay: PROTAC activity at CRBN/Bcr-Abl in human K562 cells assessed as degrading activity by Western blotting analysis; type: cell-based
Target sequence in this assay (P00519 whole entry): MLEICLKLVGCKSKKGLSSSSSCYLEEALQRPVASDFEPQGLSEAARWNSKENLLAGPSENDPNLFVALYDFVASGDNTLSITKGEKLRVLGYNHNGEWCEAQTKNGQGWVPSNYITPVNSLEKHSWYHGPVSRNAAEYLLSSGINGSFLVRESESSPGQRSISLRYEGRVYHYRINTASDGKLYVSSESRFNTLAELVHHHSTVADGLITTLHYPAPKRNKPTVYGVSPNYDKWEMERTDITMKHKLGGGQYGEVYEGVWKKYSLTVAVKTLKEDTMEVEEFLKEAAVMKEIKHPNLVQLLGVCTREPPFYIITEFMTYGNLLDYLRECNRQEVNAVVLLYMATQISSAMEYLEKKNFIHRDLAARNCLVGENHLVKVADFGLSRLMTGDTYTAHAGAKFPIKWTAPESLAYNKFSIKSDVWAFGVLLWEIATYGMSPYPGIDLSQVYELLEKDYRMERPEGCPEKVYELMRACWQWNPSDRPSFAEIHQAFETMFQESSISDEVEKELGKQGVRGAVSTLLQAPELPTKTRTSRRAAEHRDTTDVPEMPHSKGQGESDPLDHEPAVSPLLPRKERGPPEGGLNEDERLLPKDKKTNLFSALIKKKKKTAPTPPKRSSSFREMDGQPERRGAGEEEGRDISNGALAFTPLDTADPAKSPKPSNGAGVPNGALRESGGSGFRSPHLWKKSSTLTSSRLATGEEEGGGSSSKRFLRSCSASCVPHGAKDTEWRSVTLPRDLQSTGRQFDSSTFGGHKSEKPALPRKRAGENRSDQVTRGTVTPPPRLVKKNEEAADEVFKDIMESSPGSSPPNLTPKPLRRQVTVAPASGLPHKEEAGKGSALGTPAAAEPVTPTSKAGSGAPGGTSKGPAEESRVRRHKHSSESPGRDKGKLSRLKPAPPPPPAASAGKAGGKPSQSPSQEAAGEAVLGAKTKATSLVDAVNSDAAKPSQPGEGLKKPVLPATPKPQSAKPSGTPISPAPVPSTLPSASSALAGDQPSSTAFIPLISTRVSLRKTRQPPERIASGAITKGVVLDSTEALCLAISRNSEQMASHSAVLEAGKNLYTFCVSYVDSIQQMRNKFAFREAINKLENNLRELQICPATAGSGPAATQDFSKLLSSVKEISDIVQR
Target sequence in this assay (P11274 whole entry): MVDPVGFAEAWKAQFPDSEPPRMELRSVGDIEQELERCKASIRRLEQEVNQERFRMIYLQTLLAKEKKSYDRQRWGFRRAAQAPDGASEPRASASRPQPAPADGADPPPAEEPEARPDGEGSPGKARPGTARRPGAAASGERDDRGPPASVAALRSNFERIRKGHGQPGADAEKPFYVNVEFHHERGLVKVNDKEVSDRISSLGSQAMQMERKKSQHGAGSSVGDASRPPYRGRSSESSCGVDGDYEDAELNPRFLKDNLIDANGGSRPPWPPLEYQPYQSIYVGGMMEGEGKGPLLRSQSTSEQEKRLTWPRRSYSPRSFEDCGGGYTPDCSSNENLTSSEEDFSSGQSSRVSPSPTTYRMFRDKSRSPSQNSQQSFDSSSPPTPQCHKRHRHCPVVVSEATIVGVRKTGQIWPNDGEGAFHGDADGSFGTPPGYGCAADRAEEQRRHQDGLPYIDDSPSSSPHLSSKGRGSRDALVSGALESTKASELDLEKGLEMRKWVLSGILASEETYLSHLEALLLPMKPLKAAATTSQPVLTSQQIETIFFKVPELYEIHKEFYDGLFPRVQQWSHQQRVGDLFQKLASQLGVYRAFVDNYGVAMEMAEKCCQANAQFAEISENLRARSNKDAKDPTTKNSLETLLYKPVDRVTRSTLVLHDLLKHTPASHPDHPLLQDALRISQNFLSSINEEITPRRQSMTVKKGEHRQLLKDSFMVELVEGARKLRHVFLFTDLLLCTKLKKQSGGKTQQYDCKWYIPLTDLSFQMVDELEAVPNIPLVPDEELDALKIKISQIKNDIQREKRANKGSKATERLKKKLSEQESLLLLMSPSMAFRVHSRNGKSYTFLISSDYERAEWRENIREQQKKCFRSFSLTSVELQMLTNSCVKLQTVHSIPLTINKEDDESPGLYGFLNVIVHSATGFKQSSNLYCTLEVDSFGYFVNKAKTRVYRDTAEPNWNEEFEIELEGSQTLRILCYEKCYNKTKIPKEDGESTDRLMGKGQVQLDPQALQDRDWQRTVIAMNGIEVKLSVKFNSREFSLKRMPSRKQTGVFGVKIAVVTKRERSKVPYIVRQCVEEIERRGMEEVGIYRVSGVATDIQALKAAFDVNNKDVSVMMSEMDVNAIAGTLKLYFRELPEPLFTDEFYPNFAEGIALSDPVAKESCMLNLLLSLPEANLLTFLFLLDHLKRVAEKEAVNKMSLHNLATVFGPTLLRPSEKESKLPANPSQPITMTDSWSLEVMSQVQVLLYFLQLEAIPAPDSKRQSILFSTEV
Target sequence in this assay (Q96SW2 whole entry): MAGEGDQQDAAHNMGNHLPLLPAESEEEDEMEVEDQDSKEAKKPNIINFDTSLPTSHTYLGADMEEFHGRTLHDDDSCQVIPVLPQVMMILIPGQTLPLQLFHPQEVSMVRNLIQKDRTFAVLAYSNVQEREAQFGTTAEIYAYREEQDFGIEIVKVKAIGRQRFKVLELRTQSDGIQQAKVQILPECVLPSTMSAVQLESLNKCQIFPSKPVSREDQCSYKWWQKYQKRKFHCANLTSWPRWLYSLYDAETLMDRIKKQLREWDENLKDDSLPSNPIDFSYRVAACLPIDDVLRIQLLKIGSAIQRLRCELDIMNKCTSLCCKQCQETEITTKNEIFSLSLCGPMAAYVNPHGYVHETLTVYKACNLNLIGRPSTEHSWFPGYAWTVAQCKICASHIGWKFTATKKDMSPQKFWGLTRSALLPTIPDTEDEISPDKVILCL

[3] = MRT (0 to t) in Wistar rat at 2 mg/kg, iv by LC-MS/MS analysis; type: ADME, organism-based; conditions: in vivo
Summary of the method: (§1)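 Single intravenous dose of 2 mg/kg into the femoral vein of female Wistar rats, given as a solution in NMP/PEG200 (1:9, v/v). Plasma was collected by sublingual vein bleeding at 0.083, 0.25, 0.5, 1, 2, 4, 6, 8, 12 and 24 h from one group of rats (n = 3). Samples were extracted and quantified by LC-MS/MS, LOQ 2.5 ng/mL.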

[4] = AUC (0 to t) in Wistar rat at 2 mg/kg, iv by LC-MS/MS analysis; type: ADME, organism-based; parameters: dose 2 mg/kg; conditions: in vivo; summary of the method: as §1
[5] = biological target: T1, Protein cereblon/Tyrosine-protein kinase ABL1/Breakpoint cluster region protein; assay: PROTAC activity at CRBN/Bcr-Abl in human K562 cells assessed as reduction in STAT5 level after 16 hrs by Western blotting analysis; type: cell-based
Summary of the method: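 K562 cells were plated at 3 × 10^5 cells/mL and treated with graded concentrations for 16 h. Lysates in 1× SDS buffer with protease inhibitors were quantified by Bradford assay. Western blots were probed with antibodies against Stat5, phospho-Stat5 (Tyr694) and […], among others.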
Target sequence in this assay (P00519 whole entry, looked up): as the sequence (P00519 whole entry) above
Target sequence in this assay (P11274 whole entry, looked up): as the sequence (P11274 whole entry) above
Target sequence in this assay (Q96SW2 whole entry, looked up): as the sequence (Q96SW2 whole entry) above

[6] = biological target: T1, Protein cereblon/Tyrosine-protein kinase ABL1/Breakpoint cluster region protein; assay: PROTAC activity at CRBN/Bcr-Abl in human K562 cells assessed as reduction in Bcr-Abl level at 30 nM by Western blotting analysis; type: cell-based; conditions: time 0-24 hrs
Target sequence in this assay (P00519 whole entry, looked up): as the sequence (P00519 whole entry) above
Target sequence in this assay (P11274 whole entry, looked up): as the sequence (P11274 whole entry) above
Target sequence in this assay (Q96SW2 whole entry, looked up): as the sequence (Q96SW2 whole entry) above

[7] = Cmax in Wistar rat at 2 mg/kg, iv by LC-MS/MS analysis; type: ADME, organism-based; parameters: route intravenous, dose 2 mg/kg; conditions: in vivo; summary of the method: as §1
[8] = test system: K562; assay: Antitumor activity against human K562 cells xenografted in NOD-SCID mouse assessed as tumor growth inhibition at 10 mg/kg, ip administered daily 10 days; type: functional; conditions: 240 h, time 10 day, read-out: TGI
Summary of the method: (§2)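 Mice carried K562-Luc xenografts, with 2 × 10^6 cells inoculated per mouse. Dosing began at a mean tumor volume of about 200 mm3. Drug in DMSO/PEG 400/40% hydroxypropyl-(1:3:6, vol/vol) was given ip once daily for 10 consecutive days at 1, 3 or 10 mg/kg. Calipers were used 2-3 times weekly, with V = L × W²/2, and TGI was calculated at day 10.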

[9] = biological target: T1, Protein cereblon/Tyrosine-protein kinase ABL1/Breakpoint cluster region protein; assay: PROTAC activity at CRBN/Bcr-Abl in human K562 cells assessed as reduction in C-Abl level at 30 nM preincubated with proteasome inhibitor MG132 for 2 hrs and measured after 8 hrs by Western blotting analysis; type: cell-based
Summary of the method: (§3)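 K562 cells were pretreated for 2 h with MG132 ([…] as printed) or MLN4924 ([…] as printed), then exposed to degrader at 30 nM for 8 h. Cells were lysed in 1× SDS buffer with protease inhibitors, and protein was quantified by Bradford assay. BCR-ABL and c-ABL were detected by Western blot.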
Target sequence in this assay (P00519 whole entry, looked up): as the sequence (P00519 whole entry) above
Target sequence in this assay (P11274 whole entry, looked up): as the sequence (P11274 whole entry) above
Target sequence in this assay (Q96SW2 whole entry, looked up): as the sequence (Q96SW2 whole entry) above

[10] = biological target: Protein cereblon/Platelet-derived growth factor receptor beta (Homo sapiens) (UniProt P09619+Q96SW2); assay: PROTAC activity at CRBN/PDGFRbeta in human K562 cells assessed as PDGFRbeta degrading activity by Western blotting analysis; type: cell-based
[11] = biological target: Protein cereblon/Proto-oncogene tyrosine-protein kinase Src (Homo sapiens) (UniProt P12931+Q96SW2); assay: PROTAC activity at CRBN/Src in human K562 cells assessed as Src degrading activity by Western blotting analysis; type: cell-based
Protein cereblon/Proto-oncogene tyrosine-protein kinase Src (Homo sapiens), sequence (P12931 whole entry, looked up): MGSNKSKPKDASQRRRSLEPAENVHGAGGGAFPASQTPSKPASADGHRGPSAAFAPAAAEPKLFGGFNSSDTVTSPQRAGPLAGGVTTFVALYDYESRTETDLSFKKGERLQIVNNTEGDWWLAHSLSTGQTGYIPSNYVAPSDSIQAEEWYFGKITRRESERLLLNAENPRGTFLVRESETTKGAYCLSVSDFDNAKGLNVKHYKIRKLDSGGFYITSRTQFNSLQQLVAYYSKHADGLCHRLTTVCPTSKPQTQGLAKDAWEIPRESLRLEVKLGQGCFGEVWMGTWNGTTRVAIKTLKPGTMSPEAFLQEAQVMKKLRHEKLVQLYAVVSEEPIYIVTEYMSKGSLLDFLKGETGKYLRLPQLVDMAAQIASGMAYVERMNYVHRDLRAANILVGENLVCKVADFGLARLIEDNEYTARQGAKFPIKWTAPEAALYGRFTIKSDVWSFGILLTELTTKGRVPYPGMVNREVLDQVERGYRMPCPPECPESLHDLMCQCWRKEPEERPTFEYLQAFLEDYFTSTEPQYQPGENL
Protein cereblon/Proto-oncogene tyrosine-protein kinase Src (Homo sapiens), sequence (Q96SW2 whole entry, looked up): as the sequence (Q96SW2 whole entry) above

[12] = Apparent volume of distribution during terminal state in Wistar rat at 2 mg/kg, iv by LC-MS/MS analysis; type: ADME, organism-based; conditions: in vivo, read-out: Vz; summary of the method: as §1
[13] = biological target: T1, Protein cereblon/Tyrosine-protein kinase ABL1/Breakpoint cluster region protein; assay: PROTAC activity at CRBN/Bcr-Abl in human K562 cells assessed as reduction in CRLK level after 16 hrs by Western blotting analysis; type: cell-based
Target sequence in this assay (P00519 whole entry, looked up): as the sequence (P00519 whole entry) above
Target sequence in this assay (P11274 whole entry, looked up): as the sequence (P11274 whole entry) above
Target sequence in this assay (Q96SW2 whole entry, looked up): as the sequence (Q96SW2 whole entry) above

[14] = biological target: T1, Protein cereblon/Tyrosine-protein kinase ABL1/Breakpoint cluster region protein; assay: PROTAC activity at CRBN/Bcr-Abl in human K562 cells assessed as reduction in C-Abl level at 30 nM preincubated with NEDD8 inhibitor MLN4924 for 2 hrs and measured after 8 hrs by Western blotting analysis; type: cell-based; summary of the method: as §3
Target sequence in this assay (P00519 whole entry, looked up): as the sequence (P00519 whole entry) above
Target sequence in this assay (P11274 whole entry, looked up): as the sequence (P11274 whole entry) above
Target sequence in this assay (Q96SW2 whole entry, looked up): as the sequence (Q96SW2 whole entry) above

[15] = Toxicity in NOD-SCID mouse xenografted with human K562 cells assessed as reduction in body weight at 100 mg/kg, ip measured on day 10; type: organism-based; conditions: in vivo
[16] = biological target: T1, Protein cereblon/Tyrosine-protein kinase ABL1/Breakpoint cluster region protein; assay: PROTAC activity at CRBN/Bcr-Abl in human K562 cells assessed as reduction in Bcr-Abl level at 30 nM preincubated with proteasome inhibitor MG132 for 2 hrs and measured after 8 hrs by Western blotting analysis; type: cell-based; summary of the method: as §3
Target sequence in this assay (P00519 whole entry, looked up): as the sequence (P00519 whole entry) above
Target sequence in this assay (P11274 whole entry, looked up): as the sequence (P11274 whole entry) above
Target sequence in this assay (Q96SW2 whole entry, looked up): as the sequence (Q96SW2 whole entry) above

[17] = test system: Protein cereblon/Tyrosine-protein kinase ABL1/Breakpoint cluster region protein (Homo sapiens), P00519+P11274+Q96SW2 [F317L]; assay: PROTAC activity at CRBN/BCR-ABL F317L mutant in human K562 cells assessed as degradation by Western blot analysis relative to control; type: cell-based
Summary of the method: (§4)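 Cells plated at 3 × 10^5 cells/mL and exposed to compounds at the indicated concentrations and times. Cells were then harvested, washed in cold PBS and lysed in 1× SDS buffer with protease inhibitor cocktail. Protein was quantified by detergent-compatible Bradford assay, and BCR-ABL was detected by Western blot with a c-ABL antibody.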

[18] = test system: K562; assay: Antitumor activity against human K562 cells xenografted in NOD-SCID mouse assessed as tumor growth inhibition at 1 mg/kg, ip administered daily 10 days; type: functional; conditions: 240 h, time 10 day, read-out: TGI; summary of the method: as §2
[19] = test system: K562; assay: Antitumor activity against human K562 cells xenografted in NOD-SCID mouse assessed as tumor growth inhibition at 3 mg/kg, ip administered daily 10 days; type: functional; conditions: 240 h, time 10 day, read-out: TGI; summary of the method: as §2
[20] = Clearance in Wistar rat at 2 mg/kg, iv by LC-MS/MS analysis; type: ADME, organism-based; conditions: in vivo; summary of the method: as §1
[21] = Tmax in Wistar rat at 2 mg/kg, iv by LC-MS/MS analysis; type: ADME, organism-based; conditions: in vivo; summary of the method: as §1
[22] = test system: Protein cereblon/Tyrosine-protein kinase ABL1/Breakpoint cluster region protein (Homo sapiens), P00519+P11274+Q96SW2 [V299L]; assay: PROTAC activity at CRBN/BCR-ABL V299L mutant in human K562 cells assessed as degradation by Western blot analysis relative to control; type: cell-based; summary of the method: as §4
[23] = biological target: T1, Protein cereblon/Tyrosine-protein kinase ABL1/Breakpoint cluster region protein; assay: PROTAC activity at CRBN/Bcr-Abl in human K562 cells assessed as reduction in Bcr-Abl level at 30 nM preincubated with NEDD8 inhibitor MLN4924 for 2 hrs and measured after 8 hrs by Western blotting analysis; type: cell-based; summary of the method: as §3
[24] = Half life in Wistar rat at 2 mg/kg, iv by LC-MS/MS analysis; type: ADME, organism-based; conditions: in vivo; summary of the method: as §1
[25] = test system: Protein cereblon/Tyrosine-protein kinase ABL1/Breakpoint cluster region protein (Homo sapiens), P00519+P11274+Q96SW2 [E255V]; assay: PROTAC activity at CRBN/BCR-ABL E255V mutant in human K562 cells assessed as degradation by Western blot analysis relative to control; type: cell-based; summary of the method: as §4
[26] = Apparent volume of distribution during steady state in Wistar rat at 2 mg/kg, iv by LC-MS/MS analysis; type: ADME, organism-based; conditions: in vivo, read-out: Vdss; summary of the method: as §1

## Cc1nc(Nc2ncc(C(=O)Nc3c(C)cccc3Cl)s2)cc(N2CCN(C(=O)CCc3cccc4c3C(=O)N(C3CCC(=O)NC3=O)C4=O)CC2)n1 (configuration not stated)
[1]
  IC50: 2.84 nM
[2]
  DC50: 95.4 nM

## Cc1nc(Nc2ncc(C(=O)Nc3c(C)cccc3Cl)s2)cc(N2CCN(C(=O)CCOCCOCCOCCOCCNc3cccc4c3C(=O)N(C3CCC(=O)NC3=O)C4=O)CC2)n1 (configuration not stated)
[1]
  IC50: 40.4 nM
[2]
  DC50: 26.1 nM

## Cc1nc(Nc2ncc(C(=O)Nc3c(C)cccc3Cl)s2)cc(N2CCN(C(=O)CNc3cccc4c3C(=O)N(C3CCC(=O)NC3=O)C4=O)CC2)n1 (configuration not stated)
[1]
  IC50: 1.22 nM
[2]
  DC50: 10 nM

## Cc1nc(Nc2ncc(C(=O)Nc3c(C)cccc3Cl)s2)cc(N2CCN(C(=O)CCCC(=O)Nc3cccc4c3CN(C3CCC(=O)NC3=O)C4=O)CC2)n1 (configuration not stated)
[1]
  IC50: 1.03 nM
[2]
  DC50: 125 nM

## Cc1nc(Nc2ncc(C(=O)Nc3c(C)cccc3Cl)s2)cc(N2CCN(C(=O)CSc3cccc4c3CN(C3CCC(=O)NC3=O)C4=O)CC2)n1 (configuration not stated)
[1]
  IC50: 5.7 nM
[2]
  DC50: 8.9 nM

## Cc1nc(Nc2ncc(C(=O)Nc3c(C)cccc3Cl)s2)cc(N2CCN(CCCCC(=O)Nc3cccc4c3C(=O)N(C3CCC(=O)NC3=O)C4=O)CC2)n1 (configuration not stated)
[1]
  IC50: 4.6 nM
[2]
  DC50: 10.1 nM

## Cc1nc(Nc2ncc(C(=O)Nc3c(C)cccc3Cl)s2)cc(N2CCN(C(=O)CS(=O)(=O)c3cccc4c3C(=O)N(C3CCC(=O)NC3=O)C4=O)CC2)n1 (configuration not stated)
[1]
  IC50: 206 nM
[2]
  DC50: 245 nM

## Cc1nc(Nc2ncc(C(=O)Nc3c(C)cccc3Cl)s2)cc(N2CCN(CCSc3cccc4c3C(=O)N(C3CCC(=O)NC3=O)C4=O)CC2)n1 (configuration not stated)
[3]
  MRT last: 2 h
[4]
  AUC(0-t): 926 ng·h/mL
[5]
  inhibition: Active
[6]
  inhibition: Active
[7]
  Cmax: 1500 ng/mL
[8]
  inhibition in vivo at 10 mg/kg: 98.8%
[9]
  inhibition: Active
[10]
  Activity: inactive
[11]
  Activity: inactive
[12]
  Vd: 13 L/kg
[1]
  IC50: 0.49 nM
[13]
  inhibition: Active
[14]
  inhibition: Active
[15]
  Activity: Non-Toxic
[16]
  inhibition: Active
[2]
  DC50: 0.18 nM
[17]
  Activity: Active
[18]
  inhibition in vivo at 1 mg/kg: 78.9%
[19]
  inhibition in vivo at 3 mg/kg: 93.8%
[20]
  clearance: 35.7 mL/min/kg
[21]
  Tmax: 4.8 min
[22]
  Activity: Active
[23]
  inhibition: Active
[24]
  half-life: 4.23 h
[25]
  Activity: Active
[26]
  Vd: 5.23 L/kg

## Cc1nc(Nc2ncc(C(=O)Nc3c(C)cccc3Cl)s2)cc(N2CCN(C(=O)CSc3cccc4c3C(=O)N(C3CCC(=O)NC3=O)C4=O)CC2)n1 (configuration not stated)
[1]
  IC50: 3.2 nM
[2]
  DC50: 5.6 nM

## Cc1nc(Nc2ncc(C(=O)Nc3c(C)cccc3Cl)s2)cc(N2CCN(C(=O)CCCCNc3cccc4c3C(=O)N(C3CCC(=O)NC3=O)C4=O)CC2)n1 (configuration not stated)
[1]
  IC50: 0.55 nM
[2]
  DC50: 11 nM

## Cc1nc(Nc2ncc(C(=O)Nc3c(C)cccc3Cl)s2)cc(N2CCN(C(=O)CCOCCOCCOCCOCCOCCNc3cccc4c3C(=O)N(C3CCC(=O)NC3=O)C4=O)CC2)n1 (configuration not stated)
[1]
  IC50: 31.9 nM
[2]
  DC50: 10.8 nM

## Cc1nc(Nc2ncc(C(=O)Nc3c(C)cccc3Cl)s2)cc(N2CCN(CCCCCCOCCOCCOCCCCCC(=O)Nc3cccc4c3C(=O)N(C3CCC(=O)NC3=O)C4=O)CC2)n1 (configuration not stated)
[1]
  IC50: 4.1 nM
